This note sets out measurements from ChEMBL document CHEMBL1155146, “Diphenyl furans and aza analogs: effects of structural modification on in vitro activity, DNA binding, and accumulation and distribution in trypanosomes” (Antimicrob Agents Chemother, 2007).

Data set [1] concerns Trypanosoma brucei brucei. Kind of data set: Drug level in Trypanosoma brucei brucei S427 at 7.5 uM after 24 hrs. It counts as ADME, organism-based.
The test system of data set [2] is Trypanosoma brucei brucei. Kind of data set: Drug level in Trypanosoma brucei brucei S427 at 7.5 uM after 8 hrs. In kind it is ADME, organism-based. In a few lines: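 About 10^6 trypanosomes incubated with 7.5 µM diamidine for 1 to 8 h. Intracellular concentration measured by HPLC (fluorescence detection at excitation/emission maxima, formate buffer/acetonitrile gradient, reversed-phase column) or LC/MS. Reported as mean ± standard error.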

The subject of data set [3] is Trypanosoma brucei brucei. The data set can be described thus: Antitrypanosomal activity against Trypanosoma brucei brucei S427 after 72 hrs. It counts as functional, organism-based. The following applies: S427, 72 h.
Data set [4] in a line: Binding affinity at d(CGCGAATTCGCG) synthetic oligomer duplex assessed as increase in melting temperature. In a few lines: (§1)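 UV thermal melting in MES buffer (0.01 M MES, 0.1 M NaCl, 0.001 M EDTA, pH 6.2), heated at 0.5°C/min. Oligomer duplex at 1 x 10^-6 M duplex with 1:1 compound:duplex. Poly(dA)·poly(dT) at 5 x 10^-5 M base pairs with 0.6 compound:bp. Tm taken from the first-derivative maximum of absorbance vs temperature. ΔTm = Tm(complex) − Tm(DNA).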

Data set [5] is described as follows: Binding affinity to poly(dA).poly(dT) assessed as increase in melting temperature. Summed up: as §1
Data set [6] concerns Trypanosoma brucei rhodesiense. The data set can be described thus: Antitrypanosomal activity against Trypanosoma brucei rhodesiense STIB900 after 72 hrs. It counts as functional, organism-based. Particulars: STIB900, 72 h.

As for `N=C(N)c1ccc(-c2ccc(-c3ccc(C(=N)N)cn3)o2)cc1`, the Drug uptake is reported as 3 mM in data set [1] and 1 mM in data set [2]. In addition, in data set [3], 3.4 nM corresponded to half-maximal inhibition (IC50). In addition, the ΔTm in data set [4] was found to be 11.2 °C; in data set [5], 20 °C.

As for `c1cc(-c2ccc(-c3ccc(C4=NCCCN4)cc3)o2)ccc1C1=NCCCN1`, the results for the 50% inhibitory concentration (IC50) in data set [3] and in data set [6] were 260 nM and 33 nM, respectively. The ΔTm in data set [4] turned out to be 15.1 °C; in data set [5], 27 °C.

`c1cc(-c2ccc(-c3ccc(C4=NCCN4)cc3)o2)ccc1C1=NCCN1`: the IC50 in data set [3] came to 251 nM; in data set [6], 245 nM. Further, the ΔTm in data set [4] was 11 °C; in data set [5], 19.3 °C.

On to `N=C(NC1CCCC1)c1ccc(-c2ccc(-c3ccc(C(=N)NC4CCCC4)cc3)o2)cc1`, for which, in data set [2], the Drug uptake turned out to be 30 mM. In addition, the IC50 was determined as 100 nM in data set [3] and 60 nM in data set [6]. The ΔTm in data set [4] is 16 °C; in data set [5], 27 °C.

`N=C(N)c1ccc(-c2ccc(-c3ccc(C(=N)N)nc3)o2)cc1`: the Drug uptake in data set [2] is 9.3 mM. Besides, the values for the IC50 in data set [3] and in data set [6] were 3.3 nM and 2.1 nM, respectively. In addition, the shift in melting temperature (ΔTm) came to 10.4 °C in data set [4] and 23.3 °C in data set [5].

With `N=C(N)c1ccc(-c2ccc(-c3ccc(C(=N)N)cn3)o2)nc1`, the half-maximal inhibitory concentration (IC50) in data set [3] turned out to be 13 nM; in data set [6], 19 nM. Also, the ΔTm worked out at 8.4 °C in data set [4] and 16 °C in data set [5].

On to `N=C(N)c1ccc(-c2ccc(-c3ccc(C(=N)N)cc3F)o2)c(F)c1`, for which the IC50 in data set [3] amounted to 14.8 nM; in data set [6] it was 8 nM. Moreover, the ΔTm worked out at 8.2 °C in data set [4] and 15.2 °C in data set [5].

For `Cc1cc(C(=N)N)ccc1-c1ccc(-c2ccc(C(=N)N)cn2)o1`, the IC50 in data set [3] came to 10 nM; in data set [6] it was 9.7 nM. In addition, the figures for the ΔTm in data set [4] and in data set [5] were 10.6 °C and 16.7 °C, respectively.

On to `N=C(N)c1ccc(-c2ccc(-c3ccc(C(=N)N)cc3O)o2)nc1`, for which the IC50 in data set [3] and in data set [6] was 32 nM in each case. Besides, the ΔTm in data set [4] stood at 10.4 °C; in data set [5], 16.4 °C.

In the case of `N=C(N)c1ccc(-c2ccc(-c3ccc(C(=N)N)cc3)o2)cc1` [FURAMIDINE], the Drug uptake in data set [1] was 12 mM; in data set [2], 4.5 mM. Also, in data set [3], it took 7 nM to reach half-maximal inhibition (IC50). Besides, the ΔTm amounted to 8.9 °C in data set [4] and 26.2 °C in data set [5].

On to `N=C(N)c1ccc(Cc2ccc(-c3ccc(C(=N)N)cn3)o2)cc1`, for which the IC50 in data set [3] came to 314 nM; in data set [6], 147 nM. For the same molecule, the ΔTm in data set [4] amounted to 0.4 °C; in data set [5], 3.1 °C.

In the case of `N=C(N)c1ccc(-c2coc(-c3ccc(C(=N)N)cc3)c2)cc1`, the Drug uptake in data set [2] stood at 30 mM. For the same molecule, the figures for the IC50 in data set [3] and in data set [6] were 2.1 nM and 1.7 nM, respectively. The ΔTm in data set [4] was 10.4 °C; in data set [5], 17.1 °C.

`N=C(NC1CCCCC1)c1ccc(-c2ccc(-c3ccc(C(=N)NC4CCCCC4)cc3)o2)cc1`: the Drug uptake in data set [2] amounted to 30 mM. The IC50 in data set [3] worked out at 121 nM; in data set [6], 68 nM. The shift in melting temperature (ΔTm) in data set [4] is 16.8 °C; in data set [5] it was 27 °C.
